According to ChEMBL document CHEMBL2311431, “Synthesis and biological evaluation of some 5-arylidene-2-(1,3-thiazol-2-ylimino)-1,3-thiazolidin-4-ones as dual anti-inflammatory/antimicrobial agents” (Bioorg Med Chem, 2013):
pIC50: −log10 of the molar value. ≈ marks a conversion by molar mass, not a printed value.

Tests used:
Pseudomonas aeruginosa [1] = assay: Bactericidal activity against Pseudomonas aeruginosa ATCC 27853 after 72 hrs by serial subcultivation method; assay type: functional; settings: ATCC 27853, 72 h
Bacillus cereus [2] = assay: Antibacterial activity against Bacillus cereus clinical isolate after 24 hr by microdilution test; assay type: functional
Method in brief: (§1)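 Broth microdilution in LB medium, about 1.0×10^4 cfu per well; compounds from 1 mg/ml stocks in 5% DMSO. Incubated 24 h. MIC is the lowest concentration with no visible growth under a binocular microscope. Run in duplicate, repeated three times.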

Aspergillus flavus [3] = assay: Fungicidal activity against Aspergillus flavus ATCC 9643 after 72 hrs by serial subcultivation method; assay type: functional; settings: ATCC 9643, 72 h
Aspergillus fumigatus [4] = assay: Fungicidal activity against Aspergillus fumigatus after 72 hrs by serial subcultivation method; assay type: functional
Penicillium ochrochloron [5] = assay: Fungicidal activity against Penicillium ochrochloron ATCC 9112 after 72 hrs by serial subcultivation method; assay type: functional; settings: ATCC 9112, 72 h
Pseudomonas aeruginosa [6] = assay: Antibacterial activity against Pseudomonas aeruginosa ATCC 27853 after 24 hr by microdilution test; assay type: functional; settings: ATCC 27853, 24 h; method in brief: as §1
[7] = target: T1, Prostaglandin G/H synthase 1 (Ovis aries) (UniProt P05979); assay: Inhibition of ovine COX1 assessed as inhibition of PGF2a production by enzyme immunoassay; parameters: concentration or dose not given beside the values; settings: concentration not given here
T1 sequence (whole entry): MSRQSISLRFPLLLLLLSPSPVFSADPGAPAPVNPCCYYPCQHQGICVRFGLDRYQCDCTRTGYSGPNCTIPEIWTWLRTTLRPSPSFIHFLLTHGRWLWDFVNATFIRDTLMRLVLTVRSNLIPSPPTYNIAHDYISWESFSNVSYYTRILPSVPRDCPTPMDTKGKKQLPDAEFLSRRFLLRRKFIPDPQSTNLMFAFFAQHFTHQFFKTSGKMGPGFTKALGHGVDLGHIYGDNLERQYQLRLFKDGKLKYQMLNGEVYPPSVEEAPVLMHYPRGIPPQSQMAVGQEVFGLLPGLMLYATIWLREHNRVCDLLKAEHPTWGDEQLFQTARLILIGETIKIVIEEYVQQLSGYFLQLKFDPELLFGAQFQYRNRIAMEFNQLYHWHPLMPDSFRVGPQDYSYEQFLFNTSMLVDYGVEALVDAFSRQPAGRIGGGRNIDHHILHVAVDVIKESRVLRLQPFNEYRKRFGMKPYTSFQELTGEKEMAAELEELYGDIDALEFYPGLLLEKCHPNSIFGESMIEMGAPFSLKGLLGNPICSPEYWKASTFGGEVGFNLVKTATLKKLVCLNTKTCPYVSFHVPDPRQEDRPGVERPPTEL
Method in brief: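 Ovine COX-1 from a commercial screening kit, tested with 0.1 µM arachidonic acid, which is below the saturating level. COX-derived PGH2 is reduced by SnCl2 to PGF2a, quantified by enzyme immunoassay with a broad prostaglandin antibody. At least triplicate.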

Trichoderma viride [8] = assay: Antifungal activity against Trichoderma viride IAM 5061 after 72 hrs by serial dilution technique; assay type: functional; settings: IAM 5061, 72 h
Method in brief: (§2)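 Serial dilution in malt broth; compounds from 1 mg/ml stocks in 5% DMSO; 72 h at 28 °C. MIC is the lowest concentration with no visible growth under a binocular microscope. Run in duplicate, repeated three times.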

Escherichia coli [9] = assay: Bactericidal activity against Escherichia coli ATCC 35210 after 72 hrs by serial subcultivation method; assay type: functional; settings: ATCC 35210, 72 h
Mus musculus [10] = assay: Antiinflammatory activity in AKR mouse assessed as inhibition of carrageenan-induced paw edema at 0.01 mmol/kg, ip measured after 3.5 hrs of carrageenan-challenge; assay type: functional
Method in brief: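 AKR mice of both sexes (pregnant females excluded), 6-10 per group, fasted during the experiment. Edema induced by intradermal 0.05 mL of 2% carrageenin into the right hind paw. Compound given at 0.01 mmol/kg ip, suspended in water with Tween-80, at the same time as carrageenin.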

Micrococcus flavus [11] = assay: Bactericidal activity against Micrococcus flavus ATCC 10240 after 72 hrs by serial subcultivation method; assay type: functional; settings: ATCC 10240, 72 h
Mus musculus [12] = assay: Acute toxicity in AKR mouse up to 0.5 mmol/kg, ip; assay type: organism-based; settings: in vivo
Listeria monocytogenes [13] = assay: Bactericidal activity against Listeria monocytogenes NCTC 7973 after 72 hrs by serial subcultivation method; assay type: functional; settings: NCTC 7973, 72 h
Listeria monocytogenes [14] = assay: Antibacterial activity against Listeria monocytogenes NCTC 7973 after 24 hr by microdilution test; assay type: functional; settings: NCTC 7973, 24 h; method in brief: as §1
Escherichia coli [15] = assay: Antibacterial activity against Escherichia coli ATCC 35210 after 24 hr by microdilution test; assay type: functional; settings: ATCC 35210, 24 h; method in brief: as §1
Staphylococcus aureus [16] = assay: Bactericidal activity against Staphylococcus aureus ATCC 6538 after 72 hrs by serial subcultivation method; assay type: functional; settings: ATCC 6538, 72 h
Penicillium ochrochloron [17] = assay: Antifungal activity against Penicillium ochrochloron ATCC 9112 after 72 hrs by serial dilution technique; assay type: functional; settings: ATCC 9112, 72 h; method in brief: as §2
[18] = Inhibition of soybean lipoxygenase assessed as inhibition of sodium linolate conversion to 13-hydroperoxylinoleic acid after 4 mins by spectrophotometry; parameters: species or system Glycine max; settings: read-out: IC50
Micrococcus flavus [19] = assay: Antibacterial activity against Micrococcus flavus ATCC 10240 after 24 hr by microdilution test; assay type: functional; settings: ATCC 10240, 24 h; method in brief: as §1
Aspergillus niger [20] = assay: Fungicidal activity against Aspergillus niger ATCC 6275 after 72 hrs by serial subcultivation method; assay type: functional; settings: ATCC 6275, 72 h
Aspergillus fumigatus [21] = assay: Antifungal activity against Aspergillus fumigatus after 72 hrs by serial dilution technique; assay type: functional; method in brief: as §2
Bacillus cereus [22] = assay: Bactericidal activity against Bacillus cereus clinical isolate after 72 hrs by serial subcultivation method; assay type: functional
Staphylococcus aureus [23] = assay: Antibacterial activity against Staphylococcus aureus ATCC 6538 after 24 hr by microdilution test; assay type: functional; settings: ATCC 6538, 24 h; method in brief: as §1
Talaromyces funiculosus [24] = assay: Fungicidal activity against Penicillium funiculosum ATCC 36839 after 72 hrs by serial subcultivation method; assay type: functional; settings: ATCC 36839, 72 h
Trichoderma viride [25] = assay: Fungicidal activity against Trichoderma viride IAM 5061 after 72 hrs by serial subcultivation method; assay type: functional; settings: IAM 5061, 72 h
Aspergillus niger [26] = assay: Antifungal activity against Aspergillus niger ATCC 6275 after 72 hrs by serial dilution technique; assay type: functional; settings: ATCC 6275, 72 h; method in brief: as §2
Aspergillus flavus [27] = assay: Antifungal activity against Aspergillus flavus ATCC 9643 after 72 hrs by serial dilution technique; assay type: functional; settings: ATCC 9643, 72 h; method in brief: as §2
Talaromyces funiculosus [28] = assay: Antifungal activity against Penicillium funiculosum ATCC 36839 after 72 hrs by serial dilution technique; assay type: functional; settings: ATCC 36839, 72 h; method in brief: as §2

Row | SMILES | MBC (Pseudomonas aeruginosa [1]) [µM] | MIC (Bacillus cereus [2]) [µM] | MFC (Aspergillus flavus [3]) [µM] | MFC (Aspergillus fumigatus [4]) [µM] | MFC (Penicillium ochrochloron [5]) [µM] | MIC (Pseudomonas aeruginosa [6]) [µM] | inhibition [7] [%] | MIC (Trichoderma viride [8]) [µM] | MBC (Escherichia coli [9]) [µM] | inhibition in vivo at 10 µmol/kg (Mus musculus [10]) [%] | MBC (Micrococcus flavus [11]) [µM] | Activity (Mus musculus [12]) | MBC (Listeria monocytogenes [13]) [µM] | MIC (Listeria monocytogenes [14]) [µM] | MIC (Escherichia coli [15]) [µM] | MBC (Staphylococcus aureus [16]) [µM] | MIC (Penicillium ochrochloron [17]) [µM] | pIC50 [18] | MIC (Micrococcus flavus [19]) [µM] | MFC (Aspergillus niger [20]) [µM] | other results
1 | COc1ccccc1/C=C1\S/C(=N/c2nccs2)NC1=O | 63 (≈ 20 µg/mL) | 31.5 (≈ 10 µg/mL) | 31.5 (≈ 10 µg/mL) | 31.5 (≈ 10 µg/mL) | 31.5 (≈ 10 µg/mL) | 31.5 (≈ 10 µg/mL) | 86 | 15.8 (≈ 5.01 µg/mL) | 63 (≈ 20 µg/mL) | 50 | 31.5 (≈ 10 µg/mL) | Non-toxic | 63 (≈ 20 µg/mL) | 31.5 (≈ 10 µg/mL) | 31.5 (≈ 10 µg/mL) | 63 (≈ 20 µg/mL) | 15.8 (≈ 5.01 µg/mL) | 4.20 | 31.5 (≈ 10 µg/mL) | 31.5 (≈ 10 µg/mL) | MIC (Aspergillus fumigatus [21]): 15.8 µM (≈ 5.01 µg/mL); MBC (Bacillus cereus [22]): 31.5 µM (≈ 10 µg/mL); MIC (Staphylococcus aureus [23]): 31.5 µM (≈ 10 µg/mL); MFC (Talaromyces funiculosus [24]): 31.5 µM (≈ 10 µg/mL); MFC (Trichoderma viride [25]): 31.5 µM (≈ 10 µg/mL); MIC (Aspergillus niger [26]): 15.8 µM (≈ 5.01 µg/mL); MIC (Aspergillus flavus [27]): 23.6 µM (≈ 7.49 µg/mL); MIC (Talaromyces funiculosus [28]): 15.8 µM (≈ 5.01 µg/mL)
2 | O=C1N/C(=N\c2nc(-c3ccccc3)cs2)S/C1=C\c1ccc(Cl)cc1 | 100 (≈ 39.8 µg/mL) | 25 (≈ 9.95 µg/mL) | 27.3 (≈ 10.9 µg/mL) | 27.3 (≈ 10.9 µg/mL) | 27.3 (≈ 10.9 µg/mL) | 50 (≈ 19.9 µg/mL) | 78 | 13.7 (≈ 5.45 µg/mL) | 50 (≈ 19.9 µg/mL) | 27.3 | 25 (≈ 9.95 µg/mL) | Non-toxic | 100 (≈ 39.8 µg/mL) | 50 (≈ 19.9 µg/mL) | 50 (≈ 19.9 µg/mL) | 100 (≈ 39.8 µg/mL) | 13.7 (≈ 5.45 µg/mL) | 4.27 | 25 (≈ 9.95 µg/mL) | 27.3 (≈ 10.9 µg/mL) | MIC (Aspergillus fumigatus [21]): 13.7 µM (≈ 5.45 µg/mL); MBC (Bacillus cereus [22]): 50 µM (≈ 19.9 µg/mL); MIC (Staphylococcus aureus [23]): 50 µM (≈ 19.9 µg/mL); MFC (Talaromyces funiculosus [24]): 27.3 µM (≈ 10.9 µg/mL); MFC (Trichoderma viride [25]): 27.3 µM (≈ 10.9 µg/mL); MIC (Aspergillus niger [26]): 13.7 µM (≈ 5.45 µg/mL); MIC (Aspergillus flavus [27]): 13.7 µM (≈ 5.45 µg/mL); MIC (Talaromyces funiculosus [28]): 20.5 µM (≈ 8.16 µg/mL)
3 | O=C1N/C(=N\c2nc(-c3ccccc3)cs2)S/C1=C\c1ccccc1 | 108 (≈ 39.3 µg/mL) | 6.8 (≈ 2.47 µg/mL) | 25.2 (≈ 9.16 µg/mL) | 25.2 (≈ 9.16 µg/mL) | 25.2 (≈ 9.16 µg/mL) | 27 (≈ 9.81 µg/mL) | 67 | 12.6 (≈ 4.58 µg/mL) | 108 (≈ 39.3 µg/mL) | 59.3 | 27 (≈ 9.81 µg/mL) | Non-toxic | 27 (≈ 9.81 µg/mL) | 27 (≈ 9.81 µg/mL) | 54 (≈ 19.6 µg/mL) | 108 (≈ 39.3 µg/mL) | 19 (≈ 6.91 µg/mL) | 4.18 | 27 (≈ 9.81 µg/mL) | 25.2 (≈ 9.16 µg/mL) | MIC (Aspergillus fumigatus [21]): 19 µM (≈ 6.91 µg/mL); MBC (Bacillus cereus [22]): 27 µM (≈ 9.81 µg/mL); MIC (Staphylococcus aureus [23]): 54 µM (≈ 19.6 µg/mL); MFC (Talaromyces funiculosus [24]): 25.2 µM (≈ 9.16 µg/mL); MFC (Trichoderma viride [25]): 25.2 µM (≈ 9.16 µg/mL); MIC (Aspergillus niger [26]): 19 µM (≈ 6.91 µg/mL); MIC (Aspergillus flavus [27]): 19 µM (≈ 6.91 µg/mL); MIC (Talaromyces funiculosus [28]): 19 µM (≈ 6.91 µg/mL)
